Assays:
[1] = target: T1, Peroxisome proliferator-activated receptor gamma (Homo sapiens) (UniProt P37231); assay: Agonist activity against human PPARgamma in human HEK293T cells co-expressing pFR/pRL-Luc assessed as receptor activation at 10 uM incubated for 14 to 16 hrs by hybrid reporter gene assay relative to bexarotene; format: cell-based; details: filed as agonist, time 14-16 hrs
T1 sequence (whole entry): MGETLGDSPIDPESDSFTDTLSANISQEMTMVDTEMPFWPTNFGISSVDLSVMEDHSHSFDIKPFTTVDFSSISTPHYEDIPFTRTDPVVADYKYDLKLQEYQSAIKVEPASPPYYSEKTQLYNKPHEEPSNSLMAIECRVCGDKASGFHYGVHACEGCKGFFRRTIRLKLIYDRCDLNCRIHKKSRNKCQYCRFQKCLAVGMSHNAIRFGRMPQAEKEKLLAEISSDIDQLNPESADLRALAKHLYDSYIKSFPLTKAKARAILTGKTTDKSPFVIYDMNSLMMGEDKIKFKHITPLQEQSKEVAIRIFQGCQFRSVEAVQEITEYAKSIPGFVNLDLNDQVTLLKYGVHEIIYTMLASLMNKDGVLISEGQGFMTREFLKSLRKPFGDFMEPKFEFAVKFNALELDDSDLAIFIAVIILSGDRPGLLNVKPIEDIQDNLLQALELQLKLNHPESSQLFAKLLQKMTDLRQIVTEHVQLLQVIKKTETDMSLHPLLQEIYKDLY
Summary of the method: (§1)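 Gal4 hybrid reporter assay in HEK293T cells, seeded 24 h before transfection (Lipofectamine LTX, Opti-MEM) with pFR-Luc, pRL-SV40 and pFA-CMV plasmid carrying the hinge region and LBD of the human receptor. After 5 h, compound added in 0.1% DMSO, with 0.1% DMSO alone as untreated control. Dual-Glo luciferase read after 14−16 h; firefly/renilla normalized; duplicates, ≥2 independent experiments.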

[2] = Cmax in mouse at 10 mg/kg, po; format: ADME, organism-based; parameters: route oral, dose 10 mg/kg; details: in vivo
Summary of the method: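 Mice, n = 3, received a single oral dose of 10 mg/kg in water with 1% hydroxypropyl methylcellulose/Tween 80 (99:1). Tail-vein blood was drawn at 30 and 60 min and tissue collected at 3 h. Compound was quantified by LC−MS and PK derived by noncompartmental analysis.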

[3] = target: T2, Retinoic acid receptor RXR-beta (Homo sapiens, UniProt P28702); assay: Agonist activity at human RXRbeta transfected in human HEK293T cells co-expressing pFR/pRL-Luc incubated for 14 to 16 hrs by hybrid reporter gene assay; format: cell-based
T2 sequence (P28702 whole entry): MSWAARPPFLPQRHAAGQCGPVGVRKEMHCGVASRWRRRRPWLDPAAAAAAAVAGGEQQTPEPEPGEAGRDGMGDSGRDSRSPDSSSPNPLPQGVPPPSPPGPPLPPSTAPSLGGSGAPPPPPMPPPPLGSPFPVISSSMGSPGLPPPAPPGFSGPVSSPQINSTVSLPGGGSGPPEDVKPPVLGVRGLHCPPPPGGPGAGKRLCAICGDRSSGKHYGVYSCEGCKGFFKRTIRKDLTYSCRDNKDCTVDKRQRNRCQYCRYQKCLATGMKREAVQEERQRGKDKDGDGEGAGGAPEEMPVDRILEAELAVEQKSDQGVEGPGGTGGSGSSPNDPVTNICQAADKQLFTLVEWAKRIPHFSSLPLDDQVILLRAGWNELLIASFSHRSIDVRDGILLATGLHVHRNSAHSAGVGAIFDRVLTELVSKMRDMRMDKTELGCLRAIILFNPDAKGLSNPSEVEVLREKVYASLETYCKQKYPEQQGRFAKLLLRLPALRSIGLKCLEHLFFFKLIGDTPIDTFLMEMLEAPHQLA

[4] = target: T3, Retinoic acid receptor RXR-gamma (Homo sapiens) (UniProt P48443); assay: Agonist activity against human RXRgamma in human HEK293T cells co-expressing pFR/pRL-Luc assessed as receptor activation at 10 uM incubated for 14 to 16 hrs by hybrid reporter gene assay relative to bexarotene; format: cell-based; details: filed as agonist, time 14-16 hrs; summary of the method: as §1
T3 sequence (whole entry): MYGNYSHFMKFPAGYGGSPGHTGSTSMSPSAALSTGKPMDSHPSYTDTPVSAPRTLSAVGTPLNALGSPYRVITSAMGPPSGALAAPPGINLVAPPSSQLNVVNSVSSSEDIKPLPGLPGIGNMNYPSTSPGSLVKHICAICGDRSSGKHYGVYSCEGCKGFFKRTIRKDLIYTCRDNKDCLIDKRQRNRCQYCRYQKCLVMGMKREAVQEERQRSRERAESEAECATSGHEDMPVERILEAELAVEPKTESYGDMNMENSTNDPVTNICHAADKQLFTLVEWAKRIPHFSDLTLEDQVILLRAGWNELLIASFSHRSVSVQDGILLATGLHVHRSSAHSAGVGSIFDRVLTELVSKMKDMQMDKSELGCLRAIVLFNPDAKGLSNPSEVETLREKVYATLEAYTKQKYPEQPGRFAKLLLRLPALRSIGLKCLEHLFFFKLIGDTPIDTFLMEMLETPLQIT

[5] = target: T4, Retinoic acid receptor RXR-alpha (Homo sapiens) (UniProt P19793); assay: Agonist activity against human RXRalpha in human HEK293T cells co-expressing pFR/pRL-Luc assessed as receptor activation at 10 uM incubated for 14 to 16 hrs by hybrid reporter gene assay relative to bexarotene; format: cell-based; details: filed as agonist, time 14-16 hrs; summary of the method: as §1
T4 sequence (whole entry): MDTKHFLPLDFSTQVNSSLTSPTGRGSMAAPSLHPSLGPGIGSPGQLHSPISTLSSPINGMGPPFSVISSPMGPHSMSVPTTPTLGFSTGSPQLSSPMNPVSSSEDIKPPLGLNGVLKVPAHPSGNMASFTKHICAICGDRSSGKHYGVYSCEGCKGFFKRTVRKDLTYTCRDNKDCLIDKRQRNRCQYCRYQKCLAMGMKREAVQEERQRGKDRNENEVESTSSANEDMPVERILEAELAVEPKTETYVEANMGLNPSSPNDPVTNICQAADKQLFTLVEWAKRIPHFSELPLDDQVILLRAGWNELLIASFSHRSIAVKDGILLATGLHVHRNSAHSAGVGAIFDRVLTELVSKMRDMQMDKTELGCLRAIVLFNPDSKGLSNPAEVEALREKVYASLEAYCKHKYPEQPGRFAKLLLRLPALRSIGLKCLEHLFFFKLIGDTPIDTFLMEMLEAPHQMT

[6] = tested on: HepG2; assay: Cytotoxicity against human HepG2 cells assessed as reduction in cell viability incubated for 48 hrs by WST-1 assay; details: HepG2, 48 h

Activity [1]: 2%
Cmax [2]: 35000 ng/mL
EC50 [3]: 350 nM
Activity [4]: 27%
Activity [5]: 21%
Structure (SMILES): O=C(O)CCCc1cc(-c2cc(Cl)cc(Cl)c2)n(-c2ccccc2)n1
IC50 [6]: > 100000 nM

From ChEMBL document CHEMBL4834419 (J Med Chem, 2021)
